{"source": "ChEMBL document CHEMBL1133099", "about": "“Structure-property model for membrane partitioning of oligopeptides” (J Med Chem, 2000)", "assay_type_in_all_cases": "physicochemical", "key": {"[1]": {"experiment": "Ionization constant (pKa1) values were determined by potentiometric titrations.", "conditions": "read-out: pKa1"}, "[2]": {"experiment": "Ionization constant (pKa2) values were determined by potentiometric titrations.", "conditions": "read-out: pKa2"}, "[3]": {"experiment": "Distribution coefficient between n-octanol and hanks buffered saline solution", "outline": "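Distribution between n-octanol and Hanks buffered saline at pH 7.4, measured by the shake-flask method.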"}, "[4]": {"experiment": "pKa1 values were determined by potentiometric titrations.", "conditions": "read-out: pKa1"}, "[5]": {"experiment": "pKa2 values were determined by potentiometric titrations.", "conditions": "read-out: pKa2"}}, "note": "Residues, ends and D or L forms follow the SMILES beside them."}
{"smiles": "CC(=O)NCC(=O)N(C)[C@@H](Cc1ccccc1)C(=O)N[C@@H](CCCCN)C(=O)N[C@@H](CC(=O)O)C(N)=O", "note": "(HELM PEPTIDE1{[ac].G.[meF].K.D.[am]}$$$$V2.0)", "values": [{"measurement": "pKa", "setting": "[1]", "value": 3.78}, {"measurement": "pKa", "setting": "[2]", "value": 10.3}]}
{"smiles": "CC(=O)NCC(=O)N[C@@H](CC(C)C)C(=O)N[C@@H](CC(=O)O)C(=O)N(C)[C@@H](Cc1ccccc1)C(N)=O", "note": "(HELM PEPTIDE1{[ac].G.L.D.[meF].[am]}$$$$V2.0)", "values": [{"measurement": "pKa", "setting": "[1]", "value": 3.93}]}
{"smiles": "CC(=O)NCC(=O)N(C)CC(=O)N[C@@H](CC(C)C)C(=O)N[C@@H](Cc1ccccc1)C(N)=O", "note": "(HELM PEPTIDE1{[ac].G.[Sar].L.F.[am]}$$$$V2.0)", "values": [{"measurement": "logD", "setting": "[3]", "value": 0.05}]}
{"smiles": "CC(=O)N[C@@H](CC(=O)O)C(=O)N[C@@H](CCC(N)=O)C(=O)N[C@@H](CC(C)C)C(=O)N[C@@H](Cc1ccccc1)C(N)=O", "note": "(Ac-DQLF-NH2)", "values": [{"measurement": "pKa", "setting": "[4]", "value": 3.97}, {"measurement": "logD", "setting": "[3]", "value": "> -2.5"}]}
{"smiles": "CC(=O)N[C@@H](CCCCN)C(=O)N(C)CC(=O)N[C@@H](Cc1ccc(O)cc1)C(=O)N(C)[C@@H](CC(=O)O)C(N)=O", "note": "(HELM PEPTIDE1{[ac].K.[Sar].Y.[meD].[am]}$$$$V2.0)", "values": [{"measurement": "pKa", "setting": "[1]", "value": 3.6}, {"measurement": "pKa", "setting": "[2]", "value": 9.69}]}
{"smiles": "CC(=O)N[C@@H](CO)C(=O)N(C)[C@@H](Cc1ccccc1)C(=O)NCC(=O)NCC(N)=O", "note": "(HELM PEPTIDE1{[ac].S.[meF].G.G.[am]}$$$$V2.0)", "values": [{"measurement": "logD", "setting": "[3]", "value": -1.51}]}
{"smiles": "CC(=O)N[C@@H](Cc1ccc(O)cc1)C(=O)NCC(=O)NCC(=O)N[C@@H](CCC(N)=O)C(N)=O", "note": "(Ac-YGGQ-NH2)", "values": [{"measurement": "logD", "setting": "[3]", "value": -2.59}]}
{"smiles": "CC(=O)N[C@@H](Cc1ccccc1)C(=O)N[C@@H](CCC(N)=O)C(=O)N[C@@H](CCCCN)C(=O)N(C)[C@@H](CC(C)C)C(N)=O", "note": "(HELM PEPTIDE1{[ac].F.Q.K.[meL].[am]}$$$$V2.0)", "values": [{"measurement": "pKa", "setting": "[5]", "value": 10.1}]}
{"smiles": "CC(=O)N[C@@H](Cc1ccccc1)C(=O)N[C@@H](CC(C)C)C(=O)N[C@H](C(=O)N(C)[C@@H](CC(C)C)C(N)=O)C(C)C", "note": "(HELM PEPTIDE1{[ac].F.L.V.[meL].[am]}$$$$V2.0)", "values": [{"measurement": "logD", "setting": "[3]", "value": 2.42}]}
{"smiles": "CC(=O)N[C@@H](Cc1ccccc1)C(=O)N1CCC[C@H]1C(=O)N[C@@H](Cc1ccccc1)C(=O)N[C@@H](Cc1ccc(O)cc1)C(N)=O", "note": "(Ac-FPFY-NH2)", "values": [{"measurement": "logD", "setting": "[3]", "value": 1.64}]}
{"smiles": "CC(=O)N[C@@H](CCCCN)C(=O)N(C)[C@@H](Cc1ccccc1)C(=O)NCC(=O)N(C)[C@@H](CC(C)C)C(N)=O", "note": "(HELM PEPTIDE1{[ac].K.[meF].G.[meL].[am]}$$$$V2.0)", "values": [{"measurement": "pKa", "setting": "[5]", "value": 9.94}, {"measurement": "logD", "setting": "[3]", "value": -1.33}]}
